The record followed here is ChEMBL document CHEMBL1125930, “3-O-alkylascorbic acids as free-radical quenchers: synthesis and inhibitory effect on lipid peroxidation” (J Med Chem, 1991).

What is called inhibition is the share of the control response that was lost under treatment. A low value points to little suppression.

The species entered for data set [1] is Rattus norvegicus. Put plainly: The compound was tested for the inhibition of lipid peroxidation in rat liver microsomes induced by [Fe2+] at a concentration of 10E-5 M. It is filed as functional. The essentials:
(§1)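 Liver microsomes from 24 h-fasted Wistar rats (8000g then 105000g pellet, in 0.15 M KCl, protein by Lowry). 1 mL mix: 83.5 mM KCl, 37.2 mM Tris-HCl pH 7.4, 10 μM FeSO4, 2 mg microsomal protein, compound in 0.01 mL DMF. 37 °C for 20 min. TBA-reactive material read at 532 nm after n-BuOH/pyridine extraction. Reported against vehicle control.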

Data set [2] is filed under the species Rattus norvegicus. Put plainly: The compound was tested for the inhibition of lipid peroxidation in rat liver microsomes induced by [Fe3+] at a concentration of 10E-5 M. It is filed as functional. The method in brief:
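Fasted Wistar rat liver microsomes, 2.0 mg protein in 1 mL of 83.5 mM KCl/37.2 mM Tris-HCl pH 7.4. Peroxidation started with 1 mM ADP, 10 μM FeCl3 and 0.02 mM NADPH. Compound added in 0.01 mL DMF. 37 °C for 20 min, stopped on ice. Malondialdehyde measured as TBA-reactive material: 95 °C for 20 min, butanol/pyridine extract, A532. Compared with vehicle control.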
A general note: Liver microsomes are vesicles of endoplasmic reticulum, rich in cytochrome P450 enzymes.

Data set [3] can be described thus: Partition ratio obtained from HPLC analysis. It is filed as ADME.
Data set [4] is filed under the species Rattus norvegicus. Put plainly: The compound was tested for the stimulation of lipid peroxidation in rat liver microsomes induced by [Fe2+] at a concentration of 10E-5 M. It is filed as functional. The method in brief: as §1

Turning to `CCCCCCCCOC1=C(O)C(=O)OC1C(O)CO` (centres undefined), the results for the inhibition in the data set filed under Rattus norvegicus [1] and in the data set filed under Rattus norvegicus [2] were 9% and 40%, respectively. In addition, the “k'” value in data set [3] was found to be 0.62.
For `CCCCCCCCCCCCCCCCC(=O)COC1=C(O)C(=O)OC1C(O)CO` (centres undefined), the inhibition in the data set listed under Rattus norvegicus [1] was determined as 28%; in the data set filed under Rattus norvegicus [2] it was 43%. In addition, in data set [3], the “k'” value is given as 8.26.
For `CCCCCCCCCCCCCCOC1=C(O)C(=O)OC1C(O)CO` (centres undefined), the inhibition was 30% in the data set listed under Rattus norvegicus [1] and 81% in the data set listed under Rattus norvegicus [2]. The “k'” value in data set [3] came out at 4.78.
`CCCCOC(=O)COC1=C(O)OC(C(O)CO)C1=O` (centres undefined) yielded an inhibition in the data set filed under Rattus norvegicus [2] of 10%.
In the data set filed under Rattus norvegicus [1], `CCCCCCCCCCOC(=O)COC1=C(O)C(=O)OC1C(O)CO` (centres undefined) came in with an inhibition of 31%.
`CCCCCCCCCCOC1=C(O)C(=O)OC1C(O)CO` (centres undefined): the results for the inhibition in the data set filed under Rattus norvegicus [1] and in the data set listed under Rattus norvegicus [2] were 44% and 91%, respectively. For the same compound, the “k'” value in data set [3] was 1.27.
In the data set listed under Rattus norvegicus [2], `CCCCCCCCOC1=C(O)OC(C(O)CO)C1=O` (centres undefined) yielded an inhibition of 20%. Further, the “k'” value in data set [3] is on record as < 0.2.
Regarding `CCCCCCCCCCCCOC1=C(O)C(=O)OC1C(O)CO` (centres undefined), the inhibition in the data set filed under Rattus norvegicus [1] amounted to 34%; in the data set filed under Rattus norvegicus [2] it was 88%. Besides, the “k'” value in data set [3] is recorded as 2.49.
For the compound `CCCCCCCCCCCCOC1=C(O)OC(C(O)CO)C1=O` (centres undefined), in the data set listed under Rattus norvegicus [2], the inhibition was determined as 83%. The “k'” value in data set [3] is listed as 0.63.
Regarding `CCCCCCC(=O)COC1=C(O)C(=O)OC1C(O)CO` (centres undefined), the inhibition is 20% in the data set listed under Rattus norvegicus [1] and 27% in the data set filed under Rattus norvegicus [2]. The “k'” value in data set [3] was 0.24.
As for `CC(=O)COC1=C(O)C(C2COC(C)(C)O2)OC1=O` (centres undefined), the inhibition in the data set filed under Rattus norvegicus [2] is 2%. Also, in data set [3], the “k'” value was < 0.1.
For the compound `CCCCCCCCCCCCCCCCOC1=C(O)C(=O)OC1C(O)CO` (centres undefined), the inhibition turned out to be 21% in the data set filed under Rattus norvegicus [1] and 74% in the data set filed under Rattus norvegicus [2]. Moreover, the “k'” value in data set [3] is on record as 9.09.
The compound `O=C1O[C@H]([C@@H](O)CO)C(O)=C1O` [ASCORBIC ACID] had a Stimulation in the data set filed under Rattus norvegicus [4] of 72%. In addition, in data set [3], the “k'” value was < 0.1.
`CCCCCCCCCCCCC(=O)COC1=C(O)C(=O)OC1C(O)CO` (centres undefined): the inhibition in the data set listed under Rattus norvegicus [1] amounted to 30%; in the data set filed under Rattus norvegicus [2], 81%. For the same compound, in data set [3], the “k'” value turned out to be 2.25.
For the compound `CCCCCCCCCCCCCCCCCCOC1=C(O)C(=O)OC1C(O)CO` (centres undefined), the inhibition is 7% in the data set listed under Rattus norvegicus [1] and 45% in the data set listed under Rattus norvegicus [2]. Besides, in data set [3], the “k'” value worked out at 17.34.
For `CCCCCCCCCCCCCCCCCCOC1=C(O)[C@@H](C(O)CO)OC1=O` (some centres undefined) the same measures were 29%, 88% and 1.13.
With `CCCCCCCCCCCCCCCCC(=O)COC1=C(O)OC(C(O)CO)C1=O` (centres undefined), the inhibition in the data set filed under Rattus norvegicus [2] worked out at 55%. Further, the “k'” value in data set [3] amounted to 0.45.
On to `CCCCCCCCCCC(=O)COC1=C(O)C(=O)OC1C(O)CO` (centres undefined), for which the inhibition in the data set listed under Rattus norvegicus [1] turned out to be 44%; in the data set filed under Rattus norvegicus [2] it was 88%. In data set [3], the “k'” value came out at 1.14.
`CCCCCCCCCCOC1=C(OCCCCCCCCCC)C(C(O)CO)OC1=O` (centres undefined): the inhibition in the data set listed under Rattus norvegicus [2] was determined as 2%.
As to `CCCCCCCCC(=O)COC1=C(O)C(=O)OC1C(O)CO` (centres undefined), the inhibition in the data set listed under Rattus norvegicus [1] came to 33%; in the data set filed under Rattus norvegicus [2], 64%. In addition, the “k'” value in data set [3] worked out at 0.55.
As for `CCCCCCCCCCCCCCC(=O)COC1=C(O)C(=O)OC1C(O)CO` (centres undefined), the inhibition in the data set listed under Rattus norvegicus [1] stood at 33%; in the data set filed under Rattus norvegicus [2], 65%. Besides, in data set [3], the “k'” value is recorded as 4.33.
As to `O=C1OC(C(O)CO)C(OCc2cccnc2)=C1O` (centres undefined), the inhibition in the data set listed under Rattus norvegicus [2] came out at 2%. Besides, in data set [3], the “k'” value is listed as < 0.1.
